Results on 31 molecules are retold here after ChEMBL document CHEMBL1125666, “In vitro evaluation of phosphocholine and quaternary ammonium containing lipids as novel anti-HIV agents” (J Med Chem, 1991).

The subject of experiment [1] is Human immunodeficiency virus 1. Kind of experiment: In vitro inhibition of HIV-1 plaque formation. It counts as functional, organism-based. Put shortly: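 HIV-1 syncytial plaque assay. CEM-SS cells in log phase, washed in PBS, 50 000 per well in serum-free RPMI-1640 on poly-L-lysine-coated wells, 30 min at 37 °C, 5% CO2. Inoculated with HIV-1 (60–90 PFU). After 60 min, overlay with or without compound at serial twofold dilutions, 0.03–20.0 μM. Second overlay on day 3. Plaques counted on day 5 to give IC50. Mean ± SD, n ≥ 3, or a single experiment.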

Experiment [2] has as its system CEM-SS cells (Homo sapiens). Kind of experiment: In vitro inhibition of CEM-SS cell growth by 50 %.
For experiment [3], the system named is Human immunodeficiency virus 1. Put plainly: Differential selectivity measured as the ratio of CEM-SS cell growth IC50 vs HIV plaque formation IC50. It is filed as functional. Put shortly: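 Selectivity index taken as CEM-SS growth IC50 (48 h suspension culture, [3H]thymidine uptake) divided by HIV-1 syncytial plaque IC50 (day-5 plaque count in CEM-SS monolayers, 60–90 PFU). Both IC50s come from twofold dilutions over 0.03–20.0 μM.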

Some results are limits rather than exact numbers.

As for `CCCCCCCCCCCCCCCCOCC(CO)OCC` (stereo not drawn), the IC50 is > 5000 nM in experiment [1] and > 20000 nM in experiment [2].

Regarding `CCCCCCCCCCCCCCCCCCNC(=O)NCC(COP(=O)([O-])OCC[N+](C)(C)C)OCC` (stereo not drawn), the Ratio in experiment [3] is 13.5. The IC50 was 570 nM in experiment [1] and 7700 nM in experiment [2].

In the case of `CCCCCCCCCCCCCCCCCCOCC(COP(=O)([O-])OCC[N+](C)(C)C)OC` (stereo not drawn) [EDELFOSINE], the Ratio in experiment [3] is 4.3. The figures for the IC50 in experiment [1] and in experiment [2] were 920 nM and 4000 nM, respectively.

Regarding `CCCCCCCCCCCCCCCCOCC(COP(=O)(O)OCCNC(C)(C)C)OCC` (stereo not drawn), the figures for the IC50 in experiment [1] and in experiment [2] were > 5000 nM and 10000 nM, respectively.

As to `CCCCCCCCCCCCCCCCOCC(CN(C)CCO)OC` (stereo not drawn), in experiment [3], the Ratio worked out at 1.5. For the same molecule, the results for the IC50 in experiment [1] and in experiment [2] were 2100 nM and 3200 nM, respectively.

For the molecule `CCCCCCCCCCCCCCCCOCC(C[n+]1ccccc1)OCC.[Br-]` (stereo not drawn), the Ratio in experiment [3] turned out to be 5.2. Moreover, the IC50 in experiment [1] came out at 210 nM; in experiment [2], 1100 nM.

`CCCCCCCCCCCCCCCCCCS(=O)(=O)CC(COP(=O)([O-])OCC[N+](C)(C)C)OCC` (stereo not drawn): in experiment [3], the Ratio turned out to be 7.5. The IC50 worked out at 1200 nM in experiment [1] and 9000 nM in experiment [2].

In the case of `CCCCCCCCCCCCCCCCSCC(C[N+](C)(C)C)OC.[Br-]` (stereo not drawn), the Ratio in experiment [3] is given as 13.4. Moreover, the 50% inhibitory concentration (IC50) in experiment [1] is 390 nM; in experiment [2], 5300 nM.

In the case of `CCCCCCCCCCCCCCCCCCSCC(C[N+](C)(C)CCCO)OC.[I-]` (stereo not drawn), the Ratio in experiment [3] is given as 9.8. In addition, the results for the IC50 in experiment [1] and in experiment [2] were 410 nM and 4000 nM, respectively.

On to `CCCCCCCCCCCCCCCCCC(=O)NCCOP(=O)([O-])OCC[N+](C)(C)C`, for which the Ratio in experiment [3] was found to be 68.7. For the same molecule, the results for the IC50 in experiment [1] and in experiment [2] were 280 nM and 19300 nM, respectively.

Take `CCCCCCCCCCCCCCCCSCCOP(=O)([O-])OCC[N+](C)(C)C`: the Ratio in experiment [3] is reported as 27.1. In addition, the IC50 in experiment [1] turned out to be 280 nM; in experiment [2] it was 7600 nM.

Consider `CCCCCCCCCCCCCCCCCC(=O)NCC(COP(=O)([O-])OCC[N+](C)(C)C)OC` (stereo not drawn), for which, in experiment [3], the Ratio was 47.3. Also, the 50% inhibitory concentration (IC50) is 300 nM in experiment [1] and 14200 nM in experiment [2].

Take `CCCCCCCCCCCCCCCCSCC(COP(=O)([O-])OCC[N+](C)(C)C)OCC` (stereo not drawn): in experiment [3], the Ratio was found to be 5.9. Moreover, the 50% inhibitory concentration (IC50) is 700 nM in experiment [1] and 4100 nM in experiment [2].

Consider `CCCCCCCCCCCCCCCCCCCC(=O)NCC(COP(=O)([O-])OCC[N+](C)(C)C)OCC` (stereo not drawn), for which the Ratio in experiment [3] is 29.4. Moreover, the IC50 in experiment [1] turned out to be 160 nM; in experiment [2] it was 4700 nM.

Take `CCCCCCCCCCCCCCCCOCC[N+](C)(C)CCO.[I-]`: the Ratio in experiment [3] is recorded as 15.6. The results for the IC50 in experiment [1] and in experiment [2] were 380 nM and 6000 nM, respectively.

On to `CCCCCCCCCCCCCCCCOCC(C[N+](C)(C)C)OC.[Br-]` (stereo not drawn), for which the Ratio in experiment [3] was 2.1. Moreover, the figures for the 50% inhibitory concentration (IC50) in experiment [1] and in experiment [2] were 520 nM and 1100 nM, respectively.

Turning to `CCCCCCCCCCCCCCCCCCSCC(COP(=O)([O-])OCC[N+](C)(C)C)OC` (stereo not drawn), the Ratio in experiment [3] was determined as 7.8. The IC50 in experiment [1] was found to be 490 nM; in experiment [2] it was 3800 nM.

`CCCCCCCCCCCCCCCCSCC(C[N+](C)(C)CCO)OCC.[Br-]` (stereo not drawn): the Ratio in experiment [3] is listed as 8.1. Further, the IC50 in experiment [1] is 630 nM; in experiment [2], 5100 nM.

Consider `CCCCCCCCCCCCCCCCCC(=O)NCC(COP(=O)([O-])OCC[N+](C)(C)C)OCC` (stereo not drawn), for which the Ratio in experiment [3] worked out at 84.4. Also, the values for the half-maximal inhibitory concentration (IC50) in experiment [1] and in experiment [2] were 160 nM and 13500 nM, respectively.

As to `CCCCCCCCCCCCCCCCOCC(C[N+]1(CO)CCCCC1)OCC.[I-]` (stereo not drawn), the Ratio in experiment [3] is listed as 8. The IC50 in experiment [1] is 300 nM; in experiment [2] it was 2400 nM.

As to `CCCCCCCCCCCCCCCCOCC[N+](C)(C)CCCO.[I-]`, the Ratio in experiment [3] stood at 6.1. Besides, the IC50 in experiment [1] is 240 nM; in experiment [2], 1500 nM.

For `CCCCCCCCCCCCCCCCCCOCC(COP(=O)([O-])OCC[N+](C)(C)C)OCC` (stereo not drawn), the Ratio in experiment [3] was found to be 11.1. Also, the IC50 in experiment [1] amounted to 270 nM; in experiment [2], 3000 nM.

As for `CCCCCCCCCCCCCCCCOCC(CP(=O)([O-])OCC[n+]1ccccc1)OC` (stereo not drawn), the Ratio in experiment [3] was 3.5. In addition, the IC50 in experiment [1] stood at 2200 nM; in experiment [2] it was 7700 nM.

`CCCCCCCCCCCCCCCC(=O)NCC(COP(=O)([O-])OCC[N+](C)(C)C)OCC` (stereo not drawn): in experiment [3], the Ratio came to 41.3. The IC50 in experiment [1] stood at 460 nM; in experiment [2], 19000 nM.

Consider `CCCCCCCCCCCCCCCCCCOCC[N+](C)(C)CC(O)CO.[I-]` (stereo not drawn), for which the Ratio in experiment [3] is reported as 14.5. Also, the concentration for half-maximal inhibition (IC50) amounted to 200 nM in experiment [1] and 2900 nM in experiment [2].

As for `Cc1cn([C@H]2C[C@H](N=[N+]=[N-])[C@@H](CO)O2)c(=O)[nH]c1=O` [ZIDOVUDINE], 5600 nM corresponded to half-maximal inhibition in experiment [2] (IC50).

As for `CCCCCCCCCCCCCCCCSCC(C[N+](C)(C)CC(O)CO)OC.[Br-]` (stereo not drawn), the Ratio in experiment [3] is 4.1. Further, the IC50 in experiment [1] stood at 490 nM; in experiment [2] it was 2000 nM.

As for `CCCCCCCCCCCCCCCC(=O)NCC(COP(=O)([O-])OCC[N+](C)(C)C)OC` (stereo not drawn), the Ratio in experiment [3] is 26.6. The IC50 amounted to 930 nM in experiment [1] and 24700 nM in experiment [2].

Regarding `CCCCCCCCCCCCCCCCOCC(COP(=O)(O)OCCNC(C)C)OCC` (stereo not drawn), the IC50 was > 5000 nM in experiment [1] and 7000 nM in experiment [2].

Turning to `CCCCCCCCCCCCCCCCOCC(COP(=O)([O-])OCC[n+]1ccccc1)OCC` (stereo not drawn), in experiment [3], the Ratio is on record as 1.7. Also, the IC50 in experiment [1] was found to be 4700 nM; in experiment [2] it was 8100 nM.

With `CCCCCCCCCCCCCCCCSCC(C[N+](C)(C)CCO)OC.[Br-]` (stereo not drawn), the Ratio in experiment [3] was determined as 5.7. Besides, the IC50 in experiment [1] worked out at 370 nM; in experiment [2], 2100 nM.
